Source: ChEMBL document CHEMBL1914440, “Discovery of potent, selective, and orally bioavailable alkynylphenoxyacetic acid CRTH2 (DP2) receptor antagonists for the treatment of allergic inflammatory diseases” (J Med Chem, 2011)
The source made the active and inactive calls. The rule behind the calls is not given here.

Legend:
[1] = test system: Mus musculus; experiment: Antiinflammatory activity in BALB/c mouse contact hypersensitivity model assessed as inhibition of FITC-mediated ear swelling at 5 mg/kg, ip administered 1 hr prior to and 7 hrs after the FITC-challenge measured 24 hrs after final dose
[2] = test system: Mus musculus; experiment: Antiinflammatory activity in BALB/c mouse model assessed as inhibition of ovalbumin-induced eosinophil accumulation in bronchoalveolar lavage fluid at 1 mg/kg, ip administered 1 hr prior to and 7 hrs after ovalbumin challenge for 3 days measured 8 hrs after final dose by cell counting; type: functional; details: Lung, route intraperitoneal
Method in brief: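 BALB/c mice were immunised with ovalbumin ip on days 0 and 7, then challenged with aerosolised ovalbumin for 30 min on days 15, 16 and 17. Bronchoalveolar lavage was done 8 h after the last challenge. Total cells were counted by haemocytometer, and eosinophils by differential count on DiffQuik-stained cytospins. Results are given as % inhibition, mean ± SEM.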

Q: Which results are given for `C[C@@H]1C[C@H]2[C@@H]3CCC4=CC(=O)C=C[C@]4(C)[C@@]3(F)[C@@H](O)C[C@]2(C)[C@@]1(O)C(=O)CO` [DEXAMETHASONE]?
A: inhibition [1]: Active; inhibition in vivo at 1 mg/kg [2]: 90%
